Compound activity from PubChem BioAssay.
procasp7 counter – counter-screen: procaspase-7 (human) activation; P55210; recombinant procaspase-7, Ac-DEVD-pNA absorbance 405 nm; D23A/D198A/D206A triple mutant, cannot self-cleave; scale: DMSO 0, 5 µM enzyme 100; activation, % at 8.5 µM; 330,000 tested, 0.093% active; AID 463210;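 active = percent activation above the screen-wide mean plus 3 SD, cut at about 25% in these data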
Target sequence (P55210 whole entry D23A/D198A/D206A): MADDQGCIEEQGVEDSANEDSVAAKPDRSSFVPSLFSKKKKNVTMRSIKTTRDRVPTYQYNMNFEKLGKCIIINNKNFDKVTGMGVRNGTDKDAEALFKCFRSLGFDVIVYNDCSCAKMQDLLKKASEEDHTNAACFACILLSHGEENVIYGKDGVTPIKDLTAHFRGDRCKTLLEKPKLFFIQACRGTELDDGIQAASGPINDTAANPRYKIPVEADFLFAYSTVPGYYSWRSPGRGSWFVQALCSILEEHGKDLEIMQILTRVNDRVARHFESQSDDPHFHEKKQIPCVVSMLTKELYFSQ
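signal = Epi-absorbance of released pNA at 405 nm, two timepoints | assay system = Uncleavable procaspase-7 mutant enzyme | reagent = Ac-DEVD-pNA substrate, 400 µM as added | times = 1 h enzyme–compound preincubation and 2 h substrate reaction, both 25 °C | benchmarks = low DMSO alone, high DMSO plus 5 µM PC-7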
IMP-1 inh – inhibitors of Pseudomonas aeruginosa IMP-1 metallo-beta-lactamase; 290,000 tested, 0.45% active; inhibition, % at 5.6 µM; purified IMP-1, nitrocefin hydrolysis, epi-absorbance fluorescence;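 active = inhibition above the mean plus 3 SD of all compounds in the same screening run, cut at about 4.5% in these data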
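System: purified IMP-1; amount: IMP-1 0.2 nM before substrate addition; compound: single dose, 5.6 µM; times: 25 °C, 15 min preincubation, 25 min reaction; signal: Epi-absorbance via hydrolysed-nitrocefin quenching of white-plate fluorescence, 480/530 nm, EDTA stop; benchmarks: DMSO with and without IMP-1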
PolyA inhibitor – inhibitors of polyadenylation in S. cerevisiae | 300,000 tested, 0.02% active | S. cerevisiae SKY197-pL101 polyadenylation reporter, beta-gal luminescence; efflux-impaired pdr1/pdr3 knockout yeast; score 100 = 6 SD above DMSO | activity score, % at 12 µM;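 active = lowest replicate activity score at least 50, where 100 means six control SD above control mean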;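 note: yeast exposed to compound for 9 h at 30 °C; higher score means more reporter readthrough which indicates perturbed polyadenylation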
procasp3 activ – activators of human procaspase-3. P42574. recombinant procaspase-3 D3A, Ac-DEVD-pNA absorbance 405 nm. activation, % at 8.5 µM. 330,000 tested, 0.11% active. AID 463141;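 active = activation above the mean of all tested compounds plus 3 SD, cut at about 21% in these data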
Target sequence (P42574 whole entry D9A/D28A/D175A): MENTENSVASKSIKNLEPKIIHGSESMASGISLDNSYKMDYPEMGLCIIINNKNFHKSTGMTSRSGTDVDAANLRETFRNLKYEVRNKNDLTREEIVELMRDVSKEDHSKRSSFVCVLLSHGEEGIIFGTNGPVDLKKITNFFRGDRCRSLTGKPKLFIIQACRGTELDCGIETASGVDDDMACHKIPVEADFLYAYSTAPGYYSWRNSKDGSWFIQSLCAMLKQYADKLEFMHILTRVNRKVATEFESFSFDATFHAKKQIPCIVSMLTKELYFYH
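Technique: 405 nm absorbance of p-nitroaniline, reads at 0 and 120 min; Test system: Procaspase-3 D3A mutant; Incubation: 1 h enzyme-compound preincubation, then 2 h substrate reaction, 25 °C; Repeats: singlicate, each compound tested once; Benchmarks: low control DMSO wells, high control DMSO plus 5 µM PC-3 D3A.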
Neddyl block – inhibitors of human cullin neddylation | P61081+Q13564 | TR-FRET cullin neddylation, biochemical | calls only at 25 µM | 360,000 tested, 0.58% active | AID 651699; in the data active = inhibition above about 36%
VIM-2 inh – blocks Pseudomonas aeruginosa VIM-2 metallo-beta-lactamase | purified VIM-2, nitrocefin hydrolysis, epi-absorbance fluorescence | inhibition, % at 5.6 µM | 290,000 tested, 0.89% active | AID 1527;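 active = inhibition above the mean of all tested compounds plus 3 SD, cutoff set per screening run, cut at about 7.5% in these data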;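 note: red hydrolysis product quenches plate fluorescence so inhibitors raise well fluorescence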
Hits are given with their value; i = inactive; nt = not tested or not shown; + = active, no number. Shown are actives, neighbours in structure and some others; about 1.7% of the full set was active somewhere.

SMILES	procasp7 counter	IMP-1 inh	PolyA inhibitor	procasp3 activ	Neddyl block	VIM-2 inh
CCCC(=O)Nc1cc(-c2nn(C)c(=O)c3ccccc23)ccc1N1CCCCC1	i	i	i	i	i	i
Cc1ccc(-c2cc(C(=O)N3CCCC3)c3ccccc3n2)s1	i	i	i	i	nt	i
Cc1ccc(C(=O)COC(=O)CN2C(=O)C3C4CCC(C4)C3C2=O)cc1[N+](=O)[O-] (stereo unspecified)	i	i	i	i	i	i
CC(C)N(C(=O)c1ccc(C(=O)Nc2ccc([N+](=O)[O-])cc2)cc1)C(C)C	i	5.6	i	i	i	i
CN(Cc1c(O)ccc2c1oc(=O)c1ccccc12)C1CCCCC1	i	i	i	i	i	8.7
CC1CCN(C(=O)c2[nH]cnc2C(=O)N(C)Cc2ccccc2)CC1	i	nt	nt	i	i	nt
Cc1ccc2oc(=O)c3cc(C(=O)NCCN4CCN(C)CC4)sc3c2c1	i	i	i	i	i	12
COc1cccc(-c2nn3c(-c4ccccn4)nnc3s2)c1	i	i	i	i	i	8.0
C[C@@H]1CN([C@H](C)CO)C(=O)c2cc(-c3ccc(C#N)cc3)cnc2O[C@H]1CN(C)C(=O)c1ccccc1	nt	nt	nt	nt	i	nt
CS(=O)(=O)c1ccc2nc(NC(=O)c3ccco3)sc2c1	i	i	i	i	i	i
Oc1ccc(/C=N/N(Cc2ccccc2)c2ccccc2)c(O)c1O	nt	5.1	i	nt	i	i
CC(NC(=O)c1ccccc1)c1nnc(SCc2nc3ccccc3c(=O)[nH]2)n1C (stereo unspecified)	i	i	i	i	i	i
CCOCCCNC(=O)c1cn(C)c(=O)c2cc(OC)c(OC)cc12	i	4.7	i	i	i	i
CC1CCc2c(nc3sc4c(c3c2N)CCCC4)C1 (stereo unspecified)	i	i	i	i	i	8.1
CC(C)CNS(=O)(=O)c1ccc(S(=O)(=O)N2CCCN(Cc3ccccc3)C2)cc1	i	i	i	i	i	i
CN(C)c1ccc(/C=C/C(=O)c2ccccc2O)cc1	i	6.0	i	i	i	i
Cc1c(CC(=O)O)c(=O)oc2c(C)c3occ(-c4ccc(Br)cc4)c3cc12	i	i	i	i	i	8.9
CCOC(=O)C1CCN(C(=O)c2cc3c(=O)n4ccccc4nc3s2)CC1	i	i	i	i	nt	i
O=C(Nc1nc2cc3c(cc2s1)OCO3)c1ccco1	nt	i	i	nt	nt	i
Cc1ccc(CNC(=O)CN2c3cccc4cccc(c34)S2(=O)=O)cc1	i	nt	nt	i	i	nt
CCN1CCc2c(sc(NC(=O)c3ccc(S(=O)(=O)N4CCCC4)cc3)c2C(=O)NC)C1	i	i	i	i	i	8.7
CCOC(=O)C1(CCC(=O)OCc2ccccc2)CCCCC1=O (stereo unspecified)	nt	nt	nt	nt	i	nt
COc1ccc2cc3cc(C(=O)N4CCN(C5CCCCC5)CC4)oc3nc2c1	i	i	i	i	nt	i
Cn1ccnc1SCC(=O)c1cc2ccccc2o1	i	4.6	i	i	i	i
Cc1cc(=O)oc2cc(OCC(=O)NCCN3CCOCC3)c(Cl)cc12	i	i	i	i	i	i
SMILES	procasp7 counter	IMP-1 inh	PolyA inhibitor	procasp3 activ	Neddyl block	VIM-2 inh
O=C1CSC2(CCCCC2)N1CCO	i	5.6	i	i	i	i
O=S(=O)(Nc1ccc(-c2nc3ccccc3o2)cc1)c1ccccc1	i	i	i	i	+	i
CCOc1ccc(C(=O)Nc2nnc(SCC(=O)NCC3CCCO3)s2)cc1OCC (stereo unspecified)	i	i	i	i	i	i
COc1ccc(NC(=S)NCCc2ccccc2OC)c(OC)c1	i	i	i	i	i	i
c1ccc2c(c1)ccc1nnc(SCc3ccc4c(c3)OCCO4)n12	i	i	i	i	i	i
Cc1noc(C)c1COc1ccccc1C(=O)N1CCN(S(=O)(=O)c2cccc([N+](=O)[O-])c2)CC1	i	nt	nt	i	i	nt
CCOc1ccc(NC(=O)CN(C)C(=O)c2cc(-c3ccc(OC)cc3)nc3ccccc23)cc1OCC	i	nt	i	i	+	nt
COC(C(=O)Nc1ccc(S(=O)(=O)Nc2c(C)cccc2C)cc1)c1ccccc1 (stereo unspecified)	i	i	i	i	i	i
CC(C)(c1ccccc1)c1ccc(OCCN2CCOCC2)cc1	i	4.9	i	i	i	i
O=C1COc2ccc(C(=O)COC(=O)c3cc(S(=O)(=O)NCc4ccccc4)ccc3O)cc2N1	i	i	i	i	i	i
CN(C)CCSc1nc(-c2ccccc2)nc2c1CCC2	i	i	i	i	i	9.8
c1cc2c3c(cccc3c1)C(N1CCN(C3=Nc4cccc5cccc3c45)CC1)=N2	nt	i	nt	nt	nt	i
Nc1nc(SCC(=O)N2N=C(c3ccc(Cl)cc3)CC2c2ccco2)n[nH]1 (stereo unspecified)	i	i	i	i	i	11
COC(=O)c1c(C(=O)OC)c(-c2ccc(Cl)c(Cl)c2)n2c1CCC2	i	i	i	i	i	i
COc1ccc(CCNC(=O)CCS(=O)(=O)c2ccc(C)cc2)cc1OC	i	i	i	i	i	i
Oc1cccc(Nc2c3ccccc3nc3ccccc23)c1	i	i	i	i	i	11
O=C(CN(CCc1ccccc1)Cc1ccccc1)Oc1ccccc1P(=O)(O)O	i	i	i	i	i	11
CCOC(=O)CSc1cc(C)c(C#N)c2nc3ccccc3n12	i	i	i	i	i	i
COC(=O)c1sc(-c2ccc(C(C)(C)C)cc2)cc1NC(=O)CSCC(=O)O	i	i	i	i	+	i
Cc1ccc(-n2nc(C)c3c2OC(N)=C(C#N)C3c2ccc(C)o2)cc1 (stereo unspecified)	i	i	i	i	i	i
COc1ccc(Cn2c(O)c(/C=N/NC(=O)c3cccnc3)c3ccccc3c2=O)cc1	nt	i	i	nt	+	i
CN(C)S(=O)(=O)c1ccc(NC(=O)c2ccc([N+](=O)[O-])cc2)cc1	i	i	i	i	i	i
COc1ccc2cc3cc(C(=O)N4CCCCCC4)oc3nc2c1	i	i	i	i	+	i
Cc1ccc(O)c(C=Nc2cc(C)ccc2O)c1	i	i	i	i	i	i
CCOC(=O)C1=C(C)N=c2s/c(=C/c3ccc(OCC(=O)O)c(OC)c3)c(=O)n2C1c1ccc(Cl)cc1 (stereo unspecified)	i	nt	i	i	+	nt
CCN=C1S/C(=C\c2cc(OCC)c(O)cc2Br)C(=O)N1CC	i	i	i	i	i	7.8
Cc1cc(C(F)(F)F)n(-c2nc(C(=O)O)cs2)n1	i	i	i	i	i	i
